Data set [1] can be described thus: Displacement of [3H]muscimol from GABAA receptor in Sprague-Dawley rat brain synaptic membranes after 60 mins by Topcount scintillation counting method. The method, boiled down: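 Synaptic membranes from male SPRD rat cortex and central hemispheres, washed four times (50 mM Tris-HCl pH 7.4, 48,000g, 4 °C). Membranes (70–80 µg protein) incubated with [3H]muscimol (5 nM final) and graded compound concentrations, 60 min, 0 °C. GF/C filtration, scintillation counting. Non-specific binding with 1.0 mM GABA. Triplicates, ≥3 experiments. IC50 converted to Ki (modified Cheng–Prusoff); mean pKi ± SEM.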

The nature of data set [2]: Ionization constant, pKa of the compound. In kind it is physicochemical. The method, boiled down:
(§1)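 Potentiometric titration of about 1 mM aqueous compound, ionic strength 0.15 M KCl. Solution acidified to pH 1.8 with 0.5 N HCl, then titrated with standardized 0.5 N KOH to pH 12.2 at 25 °C under argon. pKa taken as mean of four titrations.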

Data set [3] in a line: Ionization constant, pKa of the compound in methanol by diode array detection method. It counts as physicochemical.
Data set [4] can be described thus: Ionization constant, pKa of the compound in KCl at pH 1.8 by potentiometric titration method. It counts as physicochemical. The method, boiled down: as §1

Bounds are passed on as bounds.

In general, Ki refers to the equilibrium dissociation constant of an inhibitor or competing ligand from its target. A lower Ki goes with a stronger hold on the target. The pKa is the pH at which an ionisable group is half protonated. Low readings indicate a stronger acid or weaker base, high ones a weaker acid or stronger base. What is called pKi is −log10 of the Ki, conventionally taken in molar units. A lower pKi goes with a high Ki.

`On1cc(C2CCNCC2)cn1` gave a Ki in data set [1] of 10 µM. In data set [2], the pKa is 5.4.
Turning to `Oc1cc(C2CCNCC2)[nH]n1`, the Ki in data set [1] was over 100 µM. In data set [3], the pKa came to 6.7.
Regarding `Cn1nc(O)c(CCN)n1`, the Ki in data set [1] is over 100 µM. In data set [4], this compound showed a pKa of 5.92.
In data set [1], `Oc1nn(C2CCNCC2)nc1CCC(c1ccccc1)c1ccccc1` gave a Ki of over 100 µM.
On to `Oc1nn(C2CCNCC2)nc1Cc1ccc2ccccc2c1`, for which, in data set [1], the Ki amounted to 3.3 µM and the pKi amounted to 5.49.
Turning to `NCCc1nsnc1O`, in data set [1], the Ki amounted to 75 µM and the pKi is given as 4.13. This compound also came in with a pKa in data set [4] of 4.54.
In data set [1], `Oc1nnn(C2CCNCC2)c1Cc1ccc2ccccc2c1` showed a Ki of 2.4 µM and a pKi of 5.62.
`Oc1cnn(C2CCNCC2)n1` displayed a Ki in data set [1] of over 100 µM. In addition, the pKa in data set [4] turned out to be 6.36.
In the case of `Oc1cn(C2CCNCC2)nn1`, in data set [1], the affinity, expressed as Ki, was 55 µM and the pKi stood at 4.26. In addition, the pKa in data set [4] amounted to 6.51.
Turning to `Oc1nnn(C2CCNCC2)c1CCC(c1ccccc1)c1ccccc1`, in data set [1], the Ki is 1.6 µM and the pKi came to 5.8.
